MsrA inh = bovine MsrA enzyme inhibitors, primary screen, biochemical, absorbance, HTS; Methionine sulfoxide reductase A (Bos taurus); purified bovine MsrA, absorbance read-out; inhibition, % at 15.5 µM; 360,000 compounds, 0.75% hits; in the data active means inhibition above about 4.5%
beta cell repl = inducers of MIN6 beta-cell proliferation, primary screen, ATP luminescence, uHTS; AID 2380, 2010; 330,000 compounds, 0.29% hits; MIN6 cells proliferation, ATPlite luminescence, 48 h; cells starved in 0.2% serum; 100% = growth in 10% serum; proliferation, % at 10 µM;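 active means compounds whose signal lies at least 3.5 SD above the mean of all wells on their plate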
MsrA act = bovine MsrA enzyme activators, primary screen, biochemical, absorbance, HTS. purified bovine MsrA, absorbance read-out. activation, % at 10.6 µM. Methionine sulfoxide reductase A (Bos taurus). 360,000 compounds, 0.3% hits; in the data active means activation above about 7.5%
SKN-1 inh = suppressors of acrylamide-induced Pgst-4::GFP reporter in worms, primary screen, SKN-1 inhibitor project, whole organism, uHTS, GFP/RFP fluorescence ratio, strain VP596; C. elegans VP596 Pgst-4::GFP/RFP ratio, 24 h; inhibition, % at 21.8 µM; 360,000 compounds, 0.49% hits;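 active means interference check ratio from 0.5 to 1.5 plus GFP to RFP signal ratio inhibition reaching or exceeding a fixed threshold, cut at about 30% in these data, passing the limit was not always enough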
DAGLB inh = DAGLB lipase inhibitors, primary screen, biochemical, fluorescence, HTS; Diacylglycerol lipase-beta (Homo sapiens), Q8NCG7; HEK293T DAGLB membrane lysate, EnzChek fluorogenic substrate; AID 504411, 2011; 340,000 compounds, 0.059% hits; inhibition, % at 5.17 µM; in the data active means inhibition above about 34%
Target sequence (Q8NCG7 whole entry, looked up): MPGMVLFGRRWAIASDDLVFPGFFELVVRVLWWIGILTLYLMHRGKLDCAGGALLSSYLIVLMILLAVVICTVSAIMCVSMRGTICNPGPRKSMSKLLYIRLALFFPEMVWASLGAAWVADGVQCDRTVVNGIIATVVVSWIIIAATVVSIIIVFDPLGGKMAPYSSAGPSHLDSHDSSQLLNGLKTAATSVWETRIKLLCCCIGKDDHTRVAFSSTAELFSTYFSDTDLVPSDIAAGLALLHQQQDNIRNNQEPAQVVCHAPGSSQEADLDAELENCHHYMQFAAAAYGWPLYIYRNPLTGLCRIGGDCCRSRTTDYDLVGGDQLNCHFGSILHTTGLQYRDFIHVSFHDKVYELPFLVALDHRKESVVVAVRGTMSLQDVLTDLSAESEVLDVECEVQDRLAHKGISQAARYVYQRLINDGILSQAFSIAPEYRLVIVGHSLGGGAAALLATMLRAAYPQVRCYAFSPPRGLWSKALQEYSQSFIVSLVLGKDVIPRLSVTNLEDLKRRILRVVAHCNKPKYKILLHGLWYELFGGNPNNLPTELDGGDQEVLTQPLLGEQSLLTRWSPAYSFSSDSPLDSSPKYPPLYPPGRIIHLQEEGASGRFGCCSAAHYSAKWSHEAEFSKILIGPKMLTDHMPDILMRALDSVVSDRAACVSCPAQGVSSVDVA
MT1-MMP act inh = blockers of MT1-MMP proenzyme processing, primary screen, HT1080 RFP-PRO-GFP cells, GFP/RFP fluorescence; 360,000 compounds, 0.061% hits; GFP/RFP ratio change, % at 20 µM; GFP/RFP ratio fluorescence, overnight; percent of plate control window, DMSO zero; AID 651647, 2012;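 active means GFP/RFP ratio change of at least 30% with cell ATP level not reduced by more than half and red fluorescence within 50% of control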
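Assay system: HT1080 RFP-PRO-GFP cells | Dosing: 20 µM single dose, 1% DMSO | Incubation: Cells overnight before dosing, compound overnight, 37 °C, 5% CO2 | Evaluation: GFP/RFP fluorescence ratio | Control set: DMSO-only wells and HT1080 RFP-L50D-GFP cell wells as references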
Each line names hits and unclear results; the compound was inactive in the other large screens. Sampled rows, rich in hits. Any-hit rate of the full collection: about 1.8%.

Cc1cc(N2CCN(S(C)(=O)=O)C[C@H]2C)ccc1N1CCN(Cc2ccccc2)[C@H](C)C1	none (no result: beta cell repl, MsrA act, SKN-1 inh, DAGLB inh, MT1-MMP act inh)
CN(C(=O)c1ccc(NC(=O)Cc2cccc(NC(=O)C3CCN(C(=O)CCc4ccccc4)CC3)c2)cc1)C1CC1	none (no result: beta cell repl, MsrA act, SKN-1 inh, DAGLB inh, MT1-MMP act inh)
COc1ccc(CNS(=O)(=O)c2cc(Br)ccc2Br)c(OC)c1	none (no result: beta cell repl, MsrA act, SKN-1 inh, DAGLB inh, MT1-MMP act inh)
Cc1cc(=O)[nH]c(-c2ccccc2)n1	none
CCSC1=N/C(=C\c2ccccc2)C(=O)N1c1ccc(OC)cc1	none
CN(C)CCNC(=O)c1cccc(-c2cc(NC=O)c3ncc(-c4cccc(C(F)(F)F)c4)n3c2)c1	none (no result: beta cell repl, DAGLB inh)
Cc1ccccc1C(=O)Nc1ccc(S(=O)(=O)Nc2onc(C)c2C)cc1	none
COc1ccc(S(=O)(=O)Nc2nc3c(s2)C(=O)CC(C)(C)C3)cc1	none
CCOC(=O)c1c(N)sc2c1CCSC2	SKN-1 inh 37
CC(C)Cn1nc(NC(=O)C2CCCO2)c2cc3ccccc3nc21 (stereo not drawn)	beta cell repl 6.5
O=C(Cc1c(Cl)cccc1Cl)OCC(=O)N1CCN(C(=O)c2ccco2)CC1	none
CN(CCCN1CCOCC1)C(=O)c1cc(COc2cccc(C(F)(F)F)c2)on1	SKN-1 inh 44.8
CN(C)c1nc(SCc2ccccc2Cl)nc2c1CCCC2	SKN-1 inh 30.7 (no result: MsrA inh)
CCCCCCCCCCCCCCCC[n+]1ccc(/C=N/O)cc1	SKN-1 inh 42.9
COc1cccc(CNC(=O)[C@H]2CCCN2C(=O)[C@H]2CCCN2C(=O)c2ccc(Cl)cc2)c1	none (no result: beta cell repl, MsrA act, SKN-1 inh, DAGLB inh, MT1-MMP act inh)
O=c1ccc2ccccc2c2ccccc12	none (no result: beta cell repl, DAGLB inh)
O=[N+]([O-])c1ccc2nc(-c3ccccc3)oc2c1	SKN-1 inh 42.3
CC(C)c1ccc(NC(=O)NCc2cccnc2)cc1	SKN-1 inh 39
CCN1C(=O)/C(=C2\C=Cc3cc(C)ccc3N2CC)OC1=S	SKN-1 inh 35.0
Cc1cccc(C)c1NC(=O)C(CCc1ccccc1)N1CCN(CCN(C)C)CC1 (stereo not drawn)	none (no result: beta cell repl, MsrA act, SKN-1 inh, DAGLB inh, MT1-MMP act inh)
COc1ccc(Cc2c(-c3ccc(F)cc3)nc3ccc(C)cn23)c(C)c1	none (no result: beta cell repl, MsrA act, SKN-1 inh, DAGLB inh, MT1-MMP act inh)
COc1cc(C[C@H](C)[C@H](C)Cc2ccc3c(c2)OCO3)ccc1O	MsrA act 16.4 (no result: MsrA inh)
O=C(CNc1cccc(C(F)(F)F)c1)N/N=C/c1cn(-c2ccccc2)nc1-c1ccccc1	MsrA inh 4.6
Fc1ccccc1-c1nc(-c2ccc(Br)o2)no1	SKN-1 inh 72.0
C[C@@H]1ON(C)[C@H]2C[C@H]3c4cc(-c5ccccc5)ccc4CCN3C[C@@H]12	none (no result: beta cell repl, MsrA act, SKN-1 inh, DAGLB inh, MT1-MMP act inh)
CCOC(=O)CC1C(=O)NCCN1c1nc2ccc(C)cn2c(=O)c1/C=C1\SC(=S)N(CC(C)C)C1=O (stereo not drawn)	SKN-1 inh 42.4 (no result: MsrA inh)
CC1CCN(C2(O)C(=O)Nc3ccc([N+](=O)[O-])cc32)CC1 (stereo not drawn)	MsrA inh 6.6
O=C(NCc1ccccc1Cl)C1CCCN(C(=O)Nc2ccc(F)cc2)C1 (stereo not drawn)	none
COc1ccc(Cl)cc1-c1nc(SCC(N)=O)n[nH]1	none
O=[N+]([O-])c1cc(S(=O)(=O)NCc2ccco2)ccc1NN=Cc1ccccn1	none (no result: beta cell repl, MsrA act, SKN-1 inh, DAGLB inh, MT1-MMP act inh)
OC1(c2ccc(Cl)c(Cl)c2)C[n+]2ccccc2N1Cc1ccccc1 (stereo not drawn)	none
Cc1ccc(S(=O)(=O)N2[C@H](CC(=O)c3ccccc3)OC[C@@H]2C(C)C)cc1	none (no result: beta cell repl, MsrA act, DAGLB inh)
O=C(N/N=C\c1ccncc1)c1ccc(Br)s1	SKN-1 inh 41
c1ccc2c(c1)NC(c1ccncc1)n1c-2nc2ccccc21 (stereo not drawn)	SKN-1 inh 34
CCOC(=O)C(CSCC(=O)c1ccc(Cl)cc1Cl)NC(=O)OC(C)(C)C (stereo not drawn)	SKN-1 inh 36.1
COc1ccccc1CN(Cc1cc2c(C)ccc(C)c2[nH]c1=O)Cc1nnnn1Cc1ccco1	SKN-1 inh 37.2
O=C(/C=C/c1ccco1)NC(=S)NNC(=O)c1ccco1	MsrA inh 6.6
O=C(O)CC/C(=C\c1ccc(N2CCCC2)c([N+](=O)[O-])c1)c1nc2ccccc2s1	none
CCCCC(=O)/C=C/n1c(=S)oc2ccccc21	SKN-1 inh 39
O=C(CSc1nnnn1C1CCCC1)Nc1cccc(NC(=O)c2ccco2)c1	none
O=C(Oc1ccccc1)N1CCN(c2ccc(F)cc2)CC1	SKN-1 inh 42.5
C[C@@H]1CNCCN1c1ccc(N2CCN(Cc3ccccc3)[C@@H](C)C2)c(C#N)c1	none (no result: beta cell repl, MsrA act, SKN-1 inh, DAGLB inh, MT1-MMP act inh)
CCOC(=O)C1CCN(C(=O)COC(=O)/C=C/c2ccc([N+](=O)[O-])cc2)CC1	none
CC(=O)c1sc(NC(=O)c2ccccc2F)nc1C	none
CCOC(=O)C1=C(CSc2nc(-c3ccccc3)ccc2C#N)OC(N)=C(C#N)C1c1ccccc1 (stereo not drawn)	SKN-1 inh 37.4
Fc1ccccc1-c1nc(-c2ccncc2)no1	SKN-1 inh 46.0
CCCN1C(=O)/C(=C/c2ccc(N3CCCC3)c(C)c2)NC1=S	SKN-1 inh 45.9
Cc1onc(-c2ccccc2Cl)c1C(=O)NCCn1c(C)cc2ccccc21	MT1-MMP act inh 39.6 (no result: MsrA inh)
COc1ccccc1/C=N/NC(=O)c1ccc2c(c1)OCO2	none
CSc1c(C#N)c(N)c(C#N)c2c1COC(C)(C)C2	SKN-1 inh 40.7
Cc1cc2ccccc2n1CCNC(=O)c1ccc(S(=O)(=O)N2CCOCC2)cc1	SKN-1 inh 47.3
CCOC(=O)c1ccccc1NC(=O)Cc1ccccc1OC	SKN-1 inh 50
C(=N\n1cncn1)/c1ccc(N2CCOCC2)cc1	MsrA inh 5.3
COc1cccc(CNc2nc3cc(-c4cccc(C(F)(F)F)c4)sc3c(=O)n2C)c1	none (no result: beta cell repl, DAGLB inh)
CSc1nsc(SCC(=O)Nc2ccc(Cl)c(C(=O)O)c2)n1	none
CC12CS(=O)(=O)CC1SC(=S)N2Cc1ccccc1 (stereo not drawn)	none
CC(Oc1ccc(Br)cc1)C(=O)O/N=C(\N)c1ccncc1 (stereo not drawn)	SKN-1 inh 54
O=C(C(=O)N1CCN(C(=O)C2CCCC2)CC1)c1cccc(C(F)(F)F)c1	none (no result: beta cell repl, MsrA act, SKN-1 inh, DAGLB inh, MT1-MMP act inh)
COc1cc(NC(=O)Cc2ccccc2)c(C(=O)O)cc1OC	none
CN(C)C(CNC(=O)CCc1nc2cc(Cl)ccc2n(Cc2ccccc2)c1=O)c1ccccc1 (stereo not drawn)	SKN-1 inh 57
CC(=O)Nc1c(Br)cc2c(c1Br)Cc1cc(Br)ccc1-2	none (no result: beta cell repl)
CCOC(=O)[C@@H]1[C@H]2COc3ccc(Br)cc3[C@H]2N2C(=O)N(c3ccc(Cl)cc3)C(=O)[C@]12C	none
CN1/C(=C/C(=O)CSc2ccccc2C(=O)O)C(C)(C)c2ccccc21	SKN-1 inh 36

Bioassay records from PubChem BioAssay.
